Data set [1] is described as follows: Antineuroinflammatory activity in mouse BV2 cells assessed as inhibition of LPS-stimulated nitric oxide production preincubated for 4 hrs followed by LPS challenge measured after 24 hrs by Griess assay. The format is functional, cell-based. To be noted: BV-2. The procedure, abridged: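 BV-2 mouse microglia (ATCC) kept in DMEM with 1800 mg/L NaHCO3, 10% FBS and penicillin/streptomycin at 37 °C, 5% CO2. Cells were pretreated 4 h with 3.125–100 μM, then LPS 1 μg/mL for 24 h. Supernatant nitrite was measured by Griess reagent at 540 nm against a NaNO2 standard curve. IC50 is the concentration giving 50% inhibition; mean ± SD of three independent experiments.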

The nature of data set [2]: Cytotoxicity against mouse BV2 cells assessed as cell viability at 50 uM by MTT assay relative to control. To be noted: read-out: Activity. The format is cell-based, BV-2. Summed up:
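MTT colorimetric read-out on BV-2 microglia in DMEM/10% FBS at 37 °C, 5% CO2, after treatment at 50 μM. Viability is expressed as percent of untreated control cells; mean ± SD.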
For orientation: Formazan colour is commonly taken as a measure of viable cells.

The results in this text go back to ChEMBL document CHEMBL3593214, “ent-Abietane-Type and Related Seco-/Nor-diterpenoids from the Rare Chloranthaceae Plant Chloranthus sessilifolius and Their Antineuroinflammatory Activities” (J Nat Prod, 2015).

SMILES strings stand for the structures. A value given as a limit tells only on which side of the number the result lay.

Turning to `CC(C)C(=O)[C@@H]1C[C@@H]2C(=CC[C@@H]3C(C)(C)[C@H](O)CC[C@@]23C)[C@H]1O`, the IC50 (in general, the concentration that gives 50% inhibition) in data set [1] was above 100 µM.
Regarding `CC(C)C(=O)[C@H]1C[C@@H]2C(=CC[C@@H]3C(C)(C)[C@H](O)CC[C@@]23C)[C@H]1O`, the IC50 in data set [1] is above 100 µM.
Still for that read-out and setting: the result for `CC(C)C1=CC(=O)[C@@]2(CC1)OC(=O)C[C@@H]1C(C)(C)[C@H](O)CC[C@]12C` reads above 100 µM.
Consider `CC(C)[C@]1(O)C=C2C(=O)C[C@@H]3C(C)(C)[C@H](O)CC[C@@]3(C)[C@@H]2CC1`, for which, in data set [1], the IC50 was above 100 µM.
For the compound `CC(C)[C@]1(O)C=C2C(=O)C=C3C(C)(C)[C@H](O)CC[C@@]3(C)[C@@H]2CC1`, in data set [1], the IC50 was above 100 µM.
Regarding `CO[C@]1(C(C)C)C=C2C(=O)C[C@@H]3C(C)(C)[C@H](O)CC[C@@]3(C)[C@@H]2CC1`, the viability at 50 µM in data set [2] was 96.7%. For the same compound, in data set [1], the IC50 amounted to 8.3 µM.
As to `CC1(C)[C@H](O)CC[C@@]2(C)[C@@H]3CC[C@@](O)(C(C)(C)O)C=C3C(=O)C[C@H]12`, the IC50 in data set [1] is above 100 µM.
Take `CC(C)[C@@]1(O)C=C2C(=O)C[C@@H]3C(C)(C)[C@H](O)CC[C@@]3(C)[C@@H]2C[C@H]1O`: the viability at 50 µM in data set [2] came out at 98.4%. Further, in data set [1], the IC50 turned out to be 37.7 µM.
As for `CC(C)[C@@]1(O)C=C2C(=O)C[C@@H]3[C@@](C)(CO)CCC[C@@]3(C)[C@@H]2CC1`, the viability at 50 µM in data set [2] amounted to 96.8%. The IC50 in data set [1] came to 7.4 µM.
For `CC(C)(O)c1ccc2c(c1)CC[C@@H]1C(C)(C)[C@H](O)CC[C@@]21C`, in that order: 95.4% and 17.8 µM.
Turning to `CC(C)(O)c1ccc2c(c1)C(=O)C=C1C(C)(C)[C@H](O)CC[C@]12C`, the IC50 in data set [1] was above 100 µM.
In the case of `CC(C)c1ccc2c(c1)[C@H](O)C[C@@H]1C(C)(C)[C@H](O)CC[C@@]21C`, the viability at 50 µM in data set [2] worked out at 94.7%. Moreover, the IC50 in data set [1] was 43.9 µM.
For the compound `CC(C)C(=O)CC[C@@H]1C(C=O)=C[C@@H](O)[C@@H]2C(C)(C)[C@H](O)CC[C@@]12C`, in data set [1], the IC50 is above 100 µM.
Same read-out and setting: the result for `CC(C)C(=O)CC[C@@H]1CC(=O)C[C@@H]2C(C)(C)[C@H](O)CC[C@@]12C` reads above 100 µM; that for `CC1(C)[C@H](O)CC[C@@]2(C)[C@@H]3CCC(=O)C=C3[C@@H](O)C[C@H]12`, above 100 µM.
`CC1(C)[C@H](O)CC[C@@]2(C)[C@@H]3CCC(=O)C=C3[C@H](O)C[C@H]12`: the IC50 in data set [1] was above 100 µM.
As for `CNC(=N)NCCC[C@H](N)C(=O)O` [TILARGININE], in data set [2], the viability at 50 µM stood at 98.5%. Besides, the IC50 in data set [1] was 14.4 µM.
